Measurements from article PMC8182972 (Journal of medicinal chemistry, 2011).
≈ marks a conversion by molar mass, not a printed value. Where “and” joins values, the source holds several entries; their conditions need not be identical. Equal entries are not always repeated. Entries after “also recorded” stand apart in the source; their conditions may differ. Blank lines part the entries; values can stand above or below the compound they belong to.

What was measured:
[1] = Aqueous solubility; format: physicochemical; conditions: for Maximum Solubility: 1% DMSO in PBS
[2] = In vitro microsomal stability, human; format: in vitro ADME; conditions: 37 °C; for CLint scaled at 1 h, 5 µM: human, microsomes
[3] = tested on: primary cortical neurons; test: Primary cortical neuron cell protection assay; format: cell-based, rat; conditions: MG132 100 nM; active = viability restored ≥ 5 SD from MG132 controls
[4] = tested on: Caco-2 monolayer cells; test: Caco-2 permeability; format: in vitro ADME; conditions: for Ratio (B→A / A→B): Caco-2 efflux ratio
[5] = In vitro microsomal stability, mouse; format: in vitro ADME; conditions: 5 μM, 37 °C; for CL’int: 1 h, with NADPH; for CL’int NADPH-free: absence of NADPH
[6] = tested on: PC12 cells expressing mutant G93A SOD1; format: cell-based; conditions: for EC50: PC12 cells expressing mutant G93A SOD1, MG132 100 nM, Calcein-AM viability
[7] = Metabolite profiling of 1; format: in vitro ADME; conditions: rat liver microsomes, 5 μM, in the presence of NADPH, LC/MS/MS
In short: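 Test compound and its [15N2]-labelled analog (5 μM) were incubated in duplicate with or without rat liver microsomes, in the presence and absence of NADPH. Aliquots were taken at 0, 10, 20, 40 and 60 min. Protein was precipitated with acetonitrile containing internal standard, and supernatants were analysed by LC/MS/MS for new peaks absent from no-microsome, no-compound and no-NADPH controls.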

[8] = tested on: 68 in vitro enzyme and receptor assays; test: LeadProfilingScreen; format: binding; conditions: 10 μM, in duplicate
In short: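 Test compound was screened at 10 μM in duplicate against a commercial panel of 68 enzyme and receptor assays. The panel covers common adverse CNS, cardiovascular, pulmonary and […] liabilities.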

[9] = Mouse in vivo steady-state level and blood-brain barrier penetration; set-up: species or system mice
In short: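 B6SJL mice received a 300 mg/kg bolus i.p. injection of test compound. Blood and brain were collected at 0, 1, 3, 6, 12 and 24 h, flash-frozen in liquid nitrogen and stored at -80 °C. Samples were quantified by mass spectrometry with ESI ionization in MRM mode.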

[10] = tested on: SHSY-5Y; test: Screen in other cell types: SHSY-5Y; format: cell-based
[11] = tested on: HeLa; test: Screen in other cell types: HeLa; format: cell-based
[12] = In vivo rat PK profiling; set-up: species or system Sprague-Dawley rats; conditions: SD rats
In short: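 Sprague-Dawley rats received a single 1 mg/kg bolus of test compound, i.v. or orally. Plasma profiling gave AUC last, AUC/dose, T1/2, clearance, Vss, Cmax, Tmax and oral bioavailability (%F). Work was done by a contract partner.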

[13] = tested on: HEK293; test: Screen in other cell types: HEK293; format: cell-based
[14] = target: CYP2C19 (Homo sapiens, UniProt P33261); test: CYP inhibition in human liver microsomes; format: biochemical
In short: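 Reversible CYP inhibition was measured in human liver microsomes across CYP1A2, 2C9, 2C19, 2D6 and 3A4. Each isozyme used a single probe substrate, except CYP3A4, which used both testosterone and midazolam. IC50 values were derived from this. Work was done by a contract partner.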

[15] = tested on: ALS patients; conditions: cited from earlier work
[16] = B6SJL, mouse, plasma, ip, 300 mg/kg

Chain of CYP2C19 (P33261 whole entry): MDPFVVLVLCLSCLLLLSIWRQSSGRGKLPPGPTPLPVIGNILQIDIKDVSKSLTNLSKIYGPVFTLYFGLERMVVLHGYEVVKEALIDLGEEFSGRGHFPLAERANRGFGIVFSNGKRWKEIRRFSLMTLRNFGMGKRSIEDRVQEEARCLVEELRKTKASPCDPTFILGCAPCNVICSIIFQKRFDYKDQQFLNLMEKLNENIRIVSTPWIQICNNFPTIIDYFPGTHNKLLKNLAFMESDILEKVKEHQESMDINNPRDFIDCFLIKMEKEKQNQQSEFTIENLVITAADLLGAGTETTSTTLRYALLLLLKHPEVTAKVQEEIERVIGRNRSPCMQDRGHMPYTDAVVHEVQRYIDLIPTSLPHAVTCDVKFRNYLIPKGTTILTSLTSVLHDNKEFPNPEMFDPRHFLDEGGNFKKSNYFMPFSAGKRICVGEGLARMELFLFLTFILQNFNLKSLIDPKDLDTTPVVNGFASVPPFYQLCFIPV

Compound: 5-(3,5-Dichlorophenylsulfonyl)-1H-pyrazol-3(2H)-one [Compound 7]
Maximum Solubility ([1]; 45 min): ≥500 µM
Maximum Solubility ([1]; 16 h): ≥500 µM
CL’int ([2]; 5 μM, 1 h, with NADPH): 4.5 mL/min/kg
CL’int NADPH-free ([2]; 5 μM, absence of NADPH): 1.3 mL/min/kg
activity in primary cortical neuron cell protection assay [3]: active
Papp (A→B) ([4]; Caco-2): 27.0 10^−6 cm/s
Papp (B→A) ([4]; Caco-2): 4.4 10^−6 cm/s
Ratio (B→A / A→B) [4]: 0.2
CL’int [5]: 15.3 mL/min/kg
EC50 [6]: 1410 nM

Compound: 5-(4-Chloro-2,5-dimethylphenylsulfinyl)-1H-pyrazol-3(2H)-one [Compound 5]
EC50 [6]: 2880 nM

Compound: 5-(4-Chloro-2,5-dimethylphenylsulfonyl)-1H-pyrazol-3(2H)-one [Compound 8]
EC50 [6]: 1470 nM

Compound: 5-(4-Chlorophenylsulfinyl)-1H-pyrazol-3(2H)-one [Compound 4]
maximum viability in the cytotoxicity protection assay [6]: ~ 35%
EC50 [6]: > 32000 nM

Compound: 5-(4-Chlorophenylsulfonyl)-1H-pyrazol-3(2H)-one [Compound 6]
EC50 [6]: 4700 nM

microsomal metabolite identified [7]: sulfoxide
Compound: O=c1cc(CSc2ccc(Cl)cc2)[nH][nH]1 [Compound 1]

Compound: O=c1cc(CSc2c(Cl)cccc2Cl)[nH][nH]1 [Compound 2]
activity in primary cortical neuron cell protection assay [3]: active

CLint scaled at 1 h, 5 µM ([2]; CL’int, 1 h, with NADPH): 15.3 mL/min/kg
CL’int [5]: 24.5 mL/min/kg
CL’int NADPH-free [5]: 6.1 mL/min/kg
Compound: O=c1cc(COc2ccc(Cl)cc2)[nH][nH]1 [Compound 9, 5-((4-Chlorophenoxy)methyl)-1H-pyrazol-3(2H)-one]

solubility at 45 min ([1]; PBS with 1% DMSO): 250 µM (≈ 64.8 µg/mL)
solubility at 16 h ([1]; PBS with 1% DMSO): 250 µM (≈ 64.8 µg/mL)
concentration at 0 h [9, 16]: 0 ng/mL
concentration at 3 h [9, 16]: 88800 ng/mL and 88.8 µM
concentration at 6 h [9, 16]: 90000 ng/mL and 90 µM
concentration at 12 h [9, 16]: 64400 ng/mL and 64.4 µM
concentration at 24 h [9, 16]: 1700 ng/mL and 1.7 µM
time of plasma peak ([9]; mice, i.p.): 3 to 6 h
CLint scaled at 1 h, 5 µM ([2]; CL’int NADPH-free, absence of NADPH): 13 mL/min/kg
Ratio (B→A / A→B) [4]: 0.2–0.6
CL’int [5]: 64 mL/min/kg
CL’int NADPH-free [5]: 21 mL/min/kg
AUC/Dose ([12]; 1 mg/kg i.v. single bolus): 184 ng × h/mL/dose
AUC/Dose ([12]; 1 mg/kg p.o. single bolus): 50 ng × h/mL/dose
IC50 [14]: > 50000 nM
Compound: O=c1cc(COc2cc(Cl)cc(Cl)c2)[nH][nH]1 [Compound 13, 5-((3,5-Dichlorophenoxy)methyl)-1H-pyrazol-3(2H)-one]
activity in the 68 assays of LeadProfilingScreen [8]: No significant activity; also recorded: no significant binding
activity in SHSY-5Y cells [10]: active
activity in primary cortical neuron cell protection assay [3]: active
activity in HeLa cells [11]: active
activity in HEK293 cells [13]: active

Compound: Nc1nc2ccc(OC(F)(F)F)cc2s1 [riluzole]
extension of patient lives [15]: 2–3 months
